Laboratory results from ChEMBL document CHEMBL2417474, “Synthesis, antiproliferative and anti-inflammatory activities of some novel 6-aryl-2-(p-(methanesulfonyl)phenyl)-4,5-dihydropyridazi-3(2H)-ones” (Eur J Med Chem, 2013).

Tests used:
Assay type in all cases: functional
RPMI-8226 = experiment: Growth inhibition of human RPMI8226 cells after 48 hrs by sulforhodamine B assay; conditions: RPMI-8226, 48 h
Outline: (§1)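 NCI 60-cell-line panel. Cells were grown in medium with 5% fetal calf serum and 2 mM L-glutamine, then preincubated 24 h in plates. Compounds were added from DMSO at five 10-fold concentrations from 100 to 0.01 µM and left on cells continuously for 48 h. Cell growth was read by sulforhodamine B protein stain. GI50 is the concentration that halves net protein increase relative to control cells.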

OVCAR-3 = experiment: Growth inhibition of human OVCAR3 cells after 48 hrs by sulforhodamine B assay; conditions: OVCAR-3, 48 h; outline: as §1
LOX IMVI = experiment: Growth inhibition of human LOXIMVI cells after 48 hrs by sulforhodamine B assay
Outline: (§2)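 NCI 60-cell-line panel grown in RPMI-type medium with 5% fetal calf serum and 2 mM L-glutamine. Cells preincubated 24 h, then exposed continuously for 48 h to compound in DMSO at 10^-4 to 10^-8 M (five 10-fold levels). Growth read by SRB protein stain. GI50 is the concentration giving a 50% reduction in net protein increase relative to control cells.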

[1] = Growth inhibition of human Hs 578T cells assessed as cell growth at 10 uM after 48 hrs by sulforhodamine B assay; conditions: read-out: Activity
K562 = experiment: Growth inhibition of human K562 cells after 48 hrs by sulforhodamine B assay; conditions: K562, 48 h; outline: as §2
SNB-19 = experiment: Growth inhibition of human SNB19 cells after 48 hrs by sulforhodamine B assay; conditions: SNB-19, 48 h; outline: as §1
[2] = Growth inhibition of human EKVX cells after 48 hrs by sulforhodamine B assay; outline: as §2
PC-3 [3] = experiment: Growth inhibition of human PC3 cells assessed as cell growth at 10 uM after 48 hrs by sulforhodamine B assay; conditions: PC-3, 48 h, read-out: Activity
M14 = experiment: Growth inhibition of human M14 cells assessed as cell growth at 10 uM after 48 hrs by sulforhodamine B assay; conditions: M14, 48 h, read-out: Activity
RXF 393 = experiment: Growth inhibition of human RXF393 cells after 48 hrs by sulforhodamine B assay; conditions: RXF 393, 48 h; outline: as §1
SK-OV-3 = experiment: Growth inhibition of human SKOV3 cells assessed as cell growth at 10 uM after 48 hrs by sulforhodamine B assay; conditions: SK-OV-3, 48 h, read-out: Activity
A549 [4] = experiment: Growth inhibition of human A549/ATCC cells assessed as cell growth at 10 uM after 48 hrs by sulforhodamine B assay; conditions: A549, 48 h, read-out: Activity
SF-268 = experiment: Growth inhibition of human SF268 cells after 48 hrs by sulforhodamine B assay; conditions: SF-268, 48 h; outline: as §1
SK-MEL-5 = experiment: Growth inhibition of human SK-MEL-5 cells assessed as cell growth at 10 uM after 48 hrs by sulforhodamine B assay; conditions: SK-MEL-5, 48 h, read-out: Activity
SK-MEL-28 = experiment: Growth inhibition of human SK-MEL-28 cells assessed as cell growth at 10 uM after 48 hrs by sulforhodamine B assay; conditions: SK-MEL-28, 48 h, read-out: Activity
UACC-257 = experiment: Growth inhibition of human UACC257 cells assessed as cell growth at 10 uM after 48 hrs by sulforhodamine B assay; conditions: UACC-257, 48 h, read-out: Activity
Outline: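 Single-dose NCI screen. Tumor lines were cultured in medium with 5% fetal calf serum and 2 mM L-glutamine, preincubated 24 h, then given compound in DMSO. After 48 h continuous exposure, cell growth was estimated by sulforhodamine B protein assay.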

SN12C = experiment: Growth inhibition of human SN12C cells assessed as cell growth at 10 uM after 48 hrs by sulforhodamine B assay; conditions: read-out: Activity
COLO 205 [5] = experiment: Growth inhibition of human COLO205 cells after 48 hrs by sulforhodamine B assay; conditions: COLO 205, 48 h; outline: as §2
MCF7 = experiment: Growth inhibition of human MCF7 cells assessed as cell growth at 10 uM after 48 hrs by sulforhodamine B assay; conditions: MCF7, 48 h, read-out: Activity
COLO 205 [6] = experiment: Growth inhibition of human COLO205 cells assessed as cell growth at 10 uM after 48 hrs by sulforhodamine B assay; conditions: COLO 205, 48 h, read-out: Activity
Rattus norvegicus = experiment: Antiinflammatory activity in Wistar rat assessed as inhibition of carrageenan-induced paw edema at 0.05 mmol/kg, po administered 30 mins prior challenge measured after 3 hrs
Outline: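 Wistar rats of either sex, 150–175 g, fasted 16 h, 6 per group. Dosed orally at 0.05 mmol/kg, suspended in 1% CMC in water (10 ml/kg). 30 min later, 0.1 ml of 1% carrageenan in saline injected subplantar into the left hind paw. Paw volume read by plethysmometer at 0, 3 and 5 h. % inhibition = (1 − Vt/Vc) × 100 against the vehicle group.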

HL-60(TB) = experiment: Growth inhibition of human HL-60(TB) cells assessed as cell growth at 10 uM after 48 hrs by sulforhodamine B assay; conditions: HL-60, 48 h, read-out: Activity
NCI-H460 = experiment: Growth inhibition of human NCI-H460 cells after 48 hrs by sulforhodamine B assay; conditions: NCI-H460, 48 h; outline: as §1
OVCAR-8 = experiment: Growth inhibition of human OVCAR8 cells after 48 hrs by sulforhodamine B assay; conditions: OVCAR-8, 48 h; outline: as §1
A549 [7] = experiment: Growth inhibition of human A549/ATCC cells after 48 hrs by sulforhodamine B assay; conditions: A549, 48 h; outline: as §2
NCI-H522 = experiment: Growth inhibition of human NCI-H522 cells assessed as cell growth at 10 uM after 48 hrs by sulforhodamine B assay; conditions: NCI-H522, 48 h, read-out: Activity
HOP-92 = experiment: Growth inhibition of human HOP92 cells after 48 hrs by sulforhodamine B assay; conditions: HOP-92, 48 h; outline: as §2
A498 = experiment: Growth inhibition of human A498 cells after 48 hrs by sulforhodamine B assay; conditions: A498, 48 h; outline: as §2
PC-3 [8] = experiment: Growth inhibition of human PC3 cells after 48 hrs by sulforhodamine B assay; conditions: PC-3, 48 h; outline: as §1
[9] = read-out: LC50 (the source's name)

CCc1ccc(C2=NN(c3ccc(S(C)(=O)=O)cc3)C(=O)CC2)cc1
GI50 (RPMI-8226): 420 nM | TGI (RPMI-8226): > 100 µM | CC50 (RPMI-8226; [9]): > 100 µM | GI50 (OVCAR-3): 930 nM | LC50 (lethal concentration, 50% net cell kill) (OVCAR-3): > 100 µM | GI50 (LOX IMVI): 3500 nM | TGI (LOX IMVI): > 100 µM | CC50 (LOX IMVI; [9]): > 100 µM | growth at 10 µM [1]: -0.67% | GI50 (K562): 420 nM | TGI (K562): > 100 µM | CC50 (K562; [9]): > 100 µM | GI50 (SNB-19): 130 nM | TGI (SNB-19): > 100 µM | CC50 (SNB-19; [9]): > 100 µM | GI50 [2]: 4.19 µM | TGI [2]: 96.7 µM | CC50 [2, 9]: > 100 µM | growth at 10 µM (PC-3 [3]): 56.6% | growth at 10 µM (M14): 5.99% | GI50 (RXF 393): 2040 nM | LC50 (50% lethal concentration) (RXF 393): > 100 µM | TGI (RXF 393): 19.8 µM | growth at 10 µM (SK-OV-3): 28.7% | growth at 10 µM (A549 [4]): 35.6% | GI50 (SF-268): 6.99 µM | TGI (SF-268): > 100 µM | CC50 (SF-268; [9]): > 100 µM | growth at 10 µM (SK-MEL-5): 10.7% | growth at 10 µM (SK-MEL-28): 50.7% | growth at 10 µM (UACC-257): 59.1% | growth at 10 µM (SN12C): 31.4% | GI50 (COLO 205 [5]): 1020 nM | TGI (COLO 205 [5]): 12.6 µM | CC50 (COLO 205 [5]; [9]): 83.8 µM | growth at 10 µM (MCF7): 26% | growth at 10 µM (COLO 205 [6]): 22.5% | inhibition in vivo at 50 µmol/kg (Rattus norvegicus): 46.7% | growth at 10 µM (HL-60(TB)): 6.73% | GI50 (NCI-H460): 820 nM | TGI (NCI-H460): 36.9 µM | CC50 (NCI-H460; [9]): > 100 µM | GI50 (OVCAR-8): 3250 nM | LC50 (OVCAR-8): > 100 µM | TGI (OVCAR-8): > 100 µM | GI50 (A549 [7]): 910 nM | TGI (A549 [7]): > 100 µM | CC50 (A549 [7]; [9]): > 100 µM | growth at 10 µM (NCI-H522): -1.27% | GI50 (HOP-92): 1.58 µM | TGI (HOP-92): 9.88 µM | CC50 (HOP-92; [9]): > 100 µM | GI50 (A498): 140 nM | TGI (A498): 2300 nM | CC50 (A498; [9]): > 100 µM | GI50 (PC-3 [8]): 2760 nM | LC50 (PC-3 [8]): > 100 µM | TGI (PC-3 [8]): > 100 µM

O=c1[nH]cc(F)c(=O)[nH]1 [FLUOROURACIL]
GI50 (RPMI-8226): 40 nM | GI50 (OVCAR-3): 10 nM | GI50 (LOX IMVI): 240 nM | GI50 (K562): 3580 nM | GI50 (SNB-19): 3810 nM | GI50 [2]: 61.8 µM | GI50 (RXF 393): 2610 nM | GI50 (SF-268): 1.62 µM | GI50 (COLO 205 [5]): 150 nM | GI50 (NCI-H460): 50 nM | GI50 (OVCAR-8): 1740 nM | GI50 (A549 [7]): 180 nM | GI50 (HOP-92): 77.9 µM | GI50 (A498): 350 nM | GI50 (PC-3 [8]): 2360 nM
